Data on 32 compounds can be found in ChEMBL document CHEMBL4270570 (Eur J Med Chem, 2018).

For series [1], the target named is Gag-Pol polyprotein (Human immunodeficiency virus type 1 group M subtype B (isolate HXB2)(HIV-1), UniProt P04585). Kind of series: Inhibition of HIV1 reverse transcriptase polymerase activity using 18 nucleotide DNA primer and 100 nucleotide DNA template after 30 mins. On the set-up: species or system Human immunodeficiency virus 1. A digest of the protocol:
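Full-length RT at 20 nM with 40 nM template/primer (18-nt DNA primer on 100-nt DNA template) and 10 µM dNTPs in 50 mM Tris pH 7.8, 50 mM NaCl. Started with 6 mM MgCl2, with 1% DMSO and increasing compound concentrations. Primer extension ran 30 min at 37 °C and was stopped with 100 mM EDTA.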

Series [2] in a line: Cytotoxicity against human P4R5 MAGI cells. The class given is cell-based. The method, boiled down:
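P4R5 cells express CD4, CXCR4, CCR5 and an HIV LTR-driven β-galactosidase reporter. They were seeded at 4×10^3 cells per well in DMEM/10% FBS with puromycin (1 µg/mL).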

The target in series [3] is Human immunodeficiency virus type 1 integrase (Human immunodeficiency virus 1, UniProt Q7ZJM1). Kind of series: Inhibition of HIV integrase strand transfer activity using 5'-biotin/3'-Cy5-labeled DNA substrate preincubated for 5 mins followed by substrate addition measured after 30 mins by HTS assay.
Series [4] relates to Human immunodeficiency virus 1. Kind of series: Antiviral activity against HIV1 infected in CD4/CXCR4/CCR5 expressing human P4R5 MAGI cells preincubated with cells for 24 hrs followed by viral infection measured after 48 hrs by beta-galactosidase reporter gene assay. The class given is functional, organism-based.
Series [5] deals with Human immunodeficiency virus type 1 reverse transcriptase (Human immunodeficiency virus 1, UniProt Q72547). Kind of series: Inhibition of HIV1 reverse transcriptase RNaseH activity using 3'-fluorescein/5'-Dabcyl labeled HTS-1 substrate.

Sequence of Human immunodeficiency virus type 1 integrase (Q7ZJM1 whole entry): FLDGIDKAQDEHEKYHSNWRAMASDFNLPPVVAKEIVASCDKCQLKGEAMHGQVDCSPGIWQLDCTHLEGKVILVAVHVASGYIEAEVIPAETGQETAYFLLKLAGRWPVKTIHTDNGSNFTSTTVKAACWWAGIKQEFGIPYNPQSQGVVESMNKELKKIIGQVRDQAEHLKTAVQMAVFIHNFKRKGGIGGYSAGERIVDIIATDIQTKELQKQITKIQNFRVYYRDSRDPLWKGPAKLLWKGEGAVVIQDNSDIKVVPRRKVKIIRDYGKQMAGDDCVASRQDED

As for `COc1ccc(Sc2cc(=O)n(O)c(=O)[nH]2)cc1`, the IC50 in series [1] is > 10 µM; in series [3], 3.6 µM; in series [5] it was 0.012 µM. Besides, in series [2], the CC50 is > 100 µM. Besides, the EC50 in series [4] is > 20 µM.
`O=c1cc(Sc2ccccc2C(F)(F)F)[nH]c(=O)n1O`: the IC50 in series [1] was > 10 µM; in series [3], 0.88 µM; in series [5], 0.012 µM. Further, the CC50 in series [2] is > 100 µM. For the same compound, the EC50 in series [4] was 6.6 µM.
As to `O=c1cc(Sc2ccccc2Br)[nH]c(=O)n1O`, the IC50 was > 10 µM in series [1], 1.1 µM in series [3] and 0.008 µM in series [5]. Besides, the half-maximal cytotoxic concentration (CC50) in series [2] was > 100 µM. Further, the EC50 in series [4] is 6.5 µM.
For the compound `COc1cccc(-c2ccc(Sc3cc(=O)n(O)c(=O)[nH]3)cc2)c1`, the IC50 in series [1] was 10 µM; in series [3], > 1 µM; in series [5] it was 0.005 µM. Further, in series [2], the CC50 is > 100 µM. Further, the midpoint of the response in series [4], the EC50, lay at 7.7 µM.
For `O=c1cc(Sc2ccccc2F)[nH]c(=O)n1O`, the IC50 in series [1] was > 10 µM; in series [3], 0.77 µM; in series [5], 0.015 µM. In addition, the CC50 in series [2] was > 100 µM. The same compound registered an EC50 in series [4] of 4.7 µM.
As for `O=c1[nH]c(Sc2ccc(Br)cc2)c(I)c(=O)n1O`, the IC50 was found to be 0.46 µM in series [1] and 0.12 µM in series [5].
As for `O=c1cc(Sc2ccc(-c3ccc(F)cc3)cc2)[nH]c(=O)n1O`, the IC50 in series [1] is > 10 µM; in series [3], > 1 µM; in series [5], 0.006 µM. Also, the CC50 in series [2] is > 100 µM. The compound further gave an EC50 in series [4] of 12 µM.
For the compound `O=c1cc(Sc2cccc(F)c2)[nH]c(=O)n1O`, the IC50 was > 10 µM in series [1], 0.49 µM in series [3] and 0.014 µM in series [5]. The CC50 in series [2] was > 100 µM. The response in series [4] was half-maximal at 9.1 µM (EC50).
In the case of `O=c1cc(Sc2ccc(C(F)(F)F)cc2)[nH]c(=O)n1O`, the IC50 in series [1] was > 10 µM; in series [3], > 10 µM; in series [5], 0.031 µM. Also, the CC50 in series [2] was > 100 µM. Besides, the EC50 in series [4] was > 20 µM.
In the case of `COc1cccc(-c2ccc(Nc3cc(=O)n(O)c(=O)[nH]3)cc2)c1`, the CC50 in series [2] was > 25 µM. In addition, the EC50 in series [4] is > 25 µM.
Take `O=c1cc(Sc2ccc(Br)cc2)[nH]c(=O)n1O`: the figures for the IC50 in series [1] and in series [5] were 7 µM and 0.01 µM, respectively.
As for `O=c1cc(Sc2ccc(F)cc2)[nH]c(=O)n1O`, the IC50 is > 10 µM in series [1], 6.8 µM in series [3] and 0.037 µM in series [5]. Also, the CC50 in series [2] was > 100 µM. For the same compound, the EC50 in series [4] was > 20 µM.
`O=c1cc(Sc2ccccc2)[nH]c(=O)n1O`: the IC50 in series [1] is > 10 µM; in series [3], 1.1 µM; in series [5], 0.016 µM. Also, the CC50 in series [2] is > 100 µM. This compound also came in with an EC50 in series [4] of 11 µM.
For `O=c1cc(Sc2ccc(-c3ccc(Cl)cc3)cc2)[nH]c(=O)n1O`, the IC50 was > 10 µM in series [1], > 1 µM in series [3] and 0.007 µM in series [5]. For the same compound, the CC50 in series [2] is > 100 µM. The response in series [4] was half-maximal at 16 µM (EC50).
Consider `Cc1ccc(-c2ccc(Sc3cc(=O)n(O)c(=O)[nH]3)cc2)cc1`, for which the half-maximal inhibitory concentration (IC50) in series [1] was 7 µM; in series [3] it was > 1 µM; in series [5] it was 0.006 µM. The CC50 in series [2] is > 100 µM. Moreover, the EC50 in series [4] was determined as 7.5 µM.
Consider `CCc1ccc(Sc2cc(=O)n(O)c(=O)[nH]2)cc1`, for which the IC50 is > 10 µM in series [1], 1.3 µM in series [3] and 0.01 µM in series [5]. The CC50 in series [2] is > 100 µM. In series [4], the EC50 worked out at 11 µM.
Turning to `COc1cccc(Sc2cc(=O)n(O)c(=O)[nH]2)c1`, the IC50 is > 10 µM in series [1], 2.7 µM in series [3] and 0.013 µM in series [5]. In series [2], the CC50 is > 100 µM. The same compound had an EC50 in series [4] of 16 µM.
On the same counts, the results for `COc1ccc(-c2ccc(Sc3cc(=O)n(O)c(=O)[nH]3)cc2)cc1` are 10 µM, > 100 µM, 0.006 µM, > 100 µM and 10 µM.
For `O=c1cc(Sc2ccc(-c3cccc(C(F)(F)F)c3)cc2)[nH]c(=O)n1O`, the figures for the IC50 in series [1], in series [3] and in series [5] were > 10 µM, > 100 µM and 0.008 µM, respectively. In series [2], the CC50 was > 100 µM. Besides, the EC50 in series [4] is > 20 µM.
On to `Cc1cc(-c2ccc(Sc3cc(=O)n(O)c(=O)[nH]3)cc2)ccc1F`, for which the IC50 in series [1] is > 10 µM; in series [3], > 10 µM; in series [5], 0.005 µM. Moreover, the CC50 in series [2] was > 100 µM. This compound also returned an EC50 in series [4] of 18 µM.
Take `COc1ccccc1Sc1cc(=O)n(O)c(=O)[nH]1`: the IC50 in series [1] was > 10 µM; in series [3], 8.4 µM; in series [5], 0.017 µM. Also, the CC50 in series [2] was > 100 µM. The compound also came in with an EC50 in series [4] of 9 µM.
On to `O=c1cc(Sc2ccc(O)cc2)[nH]c(=O)n1O`, for which the figures for the IC50 in series [1], in series [3] and in series [5] were > 10 µM, 1.6 µM and 0.011 µM, respectively. In series [2], the CC50 was > 100 µM. Moreover, the EC50 in series [4] was > 20 µM.
On the same counts, the results for `O=c1cc(Sc2cccc(Br)c2)[nH]c(=O)n1O` are > 10 µM, 1.2 µM, 0.011 µM, > 100 µM and 8.2 µM.
With `CCc1ccccc1Sc1cc(=O)n(O)c(=O)[nH]1`, the figures for the IC50 in series [1], in series [3] and in series [5] were > 10 µM, 0.75 µM and 0.01 µM, respectively. Besides, the CC50 in series [2] is > 100 µM. Moreover, in series [4], a half-maximal effect (EC50) was put at 6.2 µM.
With `O=c1[nH]c(Sc2ccc(Br)cc2)c(Br)c(=O)n1O`, the IC50 was determined as 5 µM in series [1] and 0.07 µM in series [5].
For `O=c1cc(Sc2ccc(-c3cccc(F)c3)cc2)[nH]c(=O)n1O`, the IC50 is 10 µM in series [1], > 1 µM in series [3] and 0.005 µM in series [5]. The CC50 in series [2] was > 100 µM. The EC50 in series [4] stood at 7.2 µM.
Turning to `O=c1cc(Sc2ccc(-c3ccccc3)cc2)[nH]c(=O)n1O`, the IC50 amounted to 3.2 µM in series [1] and 0.09 µM in series [5].
`O=c1cc(Sc2cccc(C(F)(F)F)c2)[nH]c(=O)n1O`: the IC50 in series [1] is > 10 µM; in series [3], 0.88 µM; in series [5], 0.013 µM. Further, the CC50 in series [2] was > 100 µM. The same compound displayed an EC50 in series [4] of 6.2 µM.
On the same counts, the results for `O=c1cc(Sc2cccc(Cl)c2)[nH]c(=O)n1O` are > 10 µM, 0.59 µM, 0.011 µM, > 100 µM and 6.3 µM.
For `COc1cc(OC)cc(-c2ccc(Sc3cc(=O)n(O)c(=O)[nH]3)cc2)c1`, the IC50 was > 10 µM in series [1], > 100 µM in series [3] and 0.006 µM in series [5]. Also, the CC50 in series [2] was > 100 µM. Further, the concentration for a half-maximal effect (EC50) in series [4] was determined as 17 µM.
Take `O=c1cc(Sc2ccc(-c3ccc(C(F)(F)F)cc3)cc2)[nH]c(=O)n1O`: the figures for the IC50 in series [1], in series [3] and in series [5] were 8.4 µM, > 1 µM and 0.039 µM, respectively. For the same compound, the CC50 in series [2] is > 100 µM. In addition, the EC50 in series [4] stood at 12 µM.
`O=c1cc(Sc2cccc3ccccc23)[nH]c(=O)n1O`: the figures for the IC50 in series [1], in series [3] and in series [5] were 10 µM, 0.79 µM and 0.007 µM, respectively. For the same compound, the CC50 in series [2] was > 100 µM. For the same compound, in series [4], a half-maximal effect (EC50) was put at 6.3 µM.
